Experimental data: ChEMBL document CHEMBL1156750 (Bioorg Med Chem Lett, 2009); call rule not given here
“And” between values parts separate entries of the source, which are not always exact repeats. Equal values may be shown once.

Legend:
[1] = Cmax in dog at 2 mg/kg, po; format: ADME, organism-based, Canis lupus familiaris; set-up: dose 2 mg/kg, route oral; conditions: in vivo
In short: (§1)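 Fasted animals, n = 3 per species (rat, dog, monkey). Compound was dosed iv or po in a vehicle of 10 mg/mL in PEG400/water (1:1, v/v). Parameters reported were CLtotal, Vdss, t1/2, MRT, Cmax, Tmax and oral bioavailability.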

[2] = Tmax in monkey at 10 mg/kg, po; format: ADME, organism-based, Macaca mulatta; set-up: dose 10 mg/kg, route oral; conditions: rhesus monkey, in vivo
In short: (§2)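 Pharmacokinetics in fasted rat, dog and monkey, n = 3 per species. The compound was dosed at 10 mg/mL in PEG400/water (1:1, v/v). Doses were 10 mg/kg iv and po in rat, 2 mg/kg iv and po in dog, and 10 mg/kg iv and po in monkey. Clearance, Vdss, MRT and Tmax were derived from plasma profiles; oral bioavailability came from the po and iv data.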

[3] = target: Urokinase-type plasminogen activator (Homo sapiens, UniProt P00749); assay: Inhibition of human u-PA
[4] = Total clearance in monkey at 10 mg/kg, iv; format: ADME, organism-based, Macaca mulatta; set-up: dose 10 mg/kg, route intravenous; conditions: rhesus monkey, in vivo; in short: as §2
Cytochrome P450 2C19 [5] = target: T1, Cytochrome P450 2C19 (Homo sapiens, UniProt P33261); assay: Inhibition of CYP2C19 by HHA assay; format: ADME
T1 sequence (P33261 whole entry): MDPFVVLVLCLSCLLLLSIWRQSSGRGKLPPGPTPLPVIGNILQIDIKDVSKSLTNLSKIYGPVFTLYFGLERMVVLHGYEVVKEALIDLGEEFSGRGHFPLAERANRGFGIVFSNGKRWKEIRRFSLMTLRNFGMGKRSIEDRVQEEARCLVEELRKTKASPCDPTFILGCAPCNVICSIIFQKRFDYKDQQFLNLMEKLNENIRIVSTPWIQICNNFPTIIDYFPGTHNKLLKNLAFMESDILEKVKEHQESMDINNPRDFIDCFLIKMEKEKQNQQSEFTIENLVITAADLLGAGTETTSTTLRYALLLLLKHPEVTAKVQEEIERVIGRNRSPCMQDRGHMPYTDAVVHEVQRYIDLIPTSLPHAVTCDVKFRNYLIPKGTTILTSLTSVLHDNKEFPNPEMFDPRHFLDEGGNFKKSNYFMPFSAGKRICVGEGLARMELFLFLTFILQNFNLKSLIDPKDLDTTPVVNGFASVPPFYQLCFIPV

Prothrombin = Prothrombin (Homo sapiens, UniProt P00734); assay: Inhibition of human Thrombin
[6] = target: T2, Voltage-gated L-type calcium channel (Rattus norvegicus, UniProt P22002+Q02485+P27732); assay: Inhibition of rat L type calcium channel at verapamil site at 10 uM
Cytochrome P450 2C19 [7] = target: T1, Cytochrome P450 2C19; assay: Inhibition of CYP2C19; format: ADME
[8] = Total clearance in rat at 10 mg/kg, iv; format: ADME, organism-based; set-up: dose 10 mg/kg, route intravenous; conditions: in vivo; in short: as §2
[9] = Cmax in monkey at 10 mg/kg, po; format: ADME, organism-based, Macaca mulatta; set-up: dose 10 mg/kg, route oral; conditions: rhesus monkey, in vivo; in short: as §1
Plasminogen = Plasminogen (Homo sapiens, UniProt P00747); assay: Inhibition of human plasmin
[10] = target: Vitamin K-dependent protein C (Homo sapiens, UniProt P04070); assay: Inhibition of human Activated protein C
Sequence of Vitamin K-dependent protein C (P04070 43-197 limits assumed): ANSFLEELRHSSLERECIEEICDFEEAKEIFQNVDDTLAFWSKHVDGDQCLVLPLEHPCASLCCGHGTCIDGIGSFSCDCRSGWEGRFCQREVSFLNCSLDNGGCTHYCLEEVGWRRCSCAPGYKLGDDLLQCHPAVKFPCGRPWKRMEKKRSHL
Sequence of Vitamin K-dependent protein C (P04070 212-461 limits assumed): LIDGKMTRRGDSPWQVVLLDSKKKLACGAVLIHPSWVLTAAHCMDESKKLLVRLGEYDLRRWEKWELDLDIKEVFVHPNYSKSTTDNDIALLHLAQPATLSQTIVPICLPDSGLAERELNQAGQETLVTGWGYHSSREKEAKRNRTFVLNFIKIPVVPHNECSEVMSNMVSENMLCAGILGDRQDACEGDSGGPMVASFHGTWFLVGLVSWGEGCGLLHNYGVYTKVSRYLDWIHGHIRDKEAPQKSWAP

[11] = Plasma protein binding in Sprague-Dawley rat plasma at 30 mg/kg, id; format: ADME, organism-based; set-up: dose 30 mg/kg, route intraduodenal; conditions: read-out: PPB (converted)
Cytochrome P450 2C9 [12] = target: T3, Cytochrome P450 2C9 (Homo sapiens, UniProt P11712); assay: Inhibition of CYP2C9; format: ADME
T3 sequence (P11712 whole entry): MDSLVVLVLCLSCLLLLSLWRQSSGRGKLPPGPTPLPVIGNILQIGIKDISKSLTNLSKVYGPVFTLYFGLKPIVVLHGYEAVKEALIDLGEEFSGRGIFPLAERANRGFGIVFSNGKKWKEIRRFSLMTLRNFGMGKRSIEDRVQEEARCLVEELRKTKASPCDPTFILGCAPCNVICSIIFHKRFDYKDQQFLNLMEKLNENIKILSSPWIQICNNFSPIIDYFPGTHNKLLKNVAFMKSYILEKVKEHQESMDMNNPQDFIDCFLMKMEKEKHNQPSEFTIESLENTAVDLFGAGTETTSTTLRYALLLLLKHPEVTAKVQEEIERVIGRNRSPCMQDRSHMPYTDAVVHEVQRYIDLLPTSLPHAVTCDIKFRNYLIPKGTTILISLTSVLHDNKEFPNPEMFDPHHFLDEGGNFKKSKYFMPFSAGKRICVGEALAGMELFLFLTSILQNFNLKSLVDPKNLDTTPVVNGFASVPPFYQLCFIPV

[13] = target: Amine oxidase [flavin-containing] B (Rattus norvegicus, UniProt P19643); assay: Inhibition of rat MAO-B at 10 uM
Sequence of Amine oxidase [flavin-containing] B (P19643 whole entry): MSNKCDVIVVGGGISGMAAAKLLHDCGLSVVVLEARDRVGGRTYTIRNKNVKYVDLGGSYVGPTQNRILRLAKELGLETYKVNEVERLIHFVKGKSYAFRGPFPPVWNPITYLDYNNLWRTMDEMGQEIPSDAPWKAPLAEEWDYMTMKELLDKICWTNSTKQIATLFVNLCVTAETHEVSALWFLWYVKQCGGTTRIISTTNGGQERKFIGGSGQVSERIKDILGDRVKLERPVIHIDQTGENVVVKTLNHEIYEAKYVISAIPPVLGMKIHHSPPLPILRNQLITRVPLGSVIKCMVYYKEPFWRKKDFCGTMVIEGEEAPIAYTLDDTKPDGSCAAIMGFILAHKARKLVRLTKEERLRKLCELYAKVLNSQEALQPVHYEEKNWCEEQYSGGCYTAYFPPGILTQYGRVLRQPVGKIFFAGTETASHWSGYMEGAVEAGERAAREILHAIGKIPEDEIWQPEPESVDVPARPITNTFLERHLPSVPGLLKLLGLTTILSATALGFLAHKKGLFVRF

[14] = […] residence time in dog at 2 mg/kg, iv; format: ADME, organism-based, Canis lupus familiaris; set-up: dose 2 mg/kg, route intravenous; conditions: in vivo; in short: as §2
[15] = target: Tissue-type plasminogen activator (Homo sapiens, UniProt P00750); assay: Inhibition of human t-PA
Cytochrome P450 3A4 [16] = target: T4, Cytochrome P450 3A4 (Homo sapiens, UniProt P08684); assay: Inhibition of CYP3A4 by HHA assay; format: ADME
T4 sequence (P08684 whole entry): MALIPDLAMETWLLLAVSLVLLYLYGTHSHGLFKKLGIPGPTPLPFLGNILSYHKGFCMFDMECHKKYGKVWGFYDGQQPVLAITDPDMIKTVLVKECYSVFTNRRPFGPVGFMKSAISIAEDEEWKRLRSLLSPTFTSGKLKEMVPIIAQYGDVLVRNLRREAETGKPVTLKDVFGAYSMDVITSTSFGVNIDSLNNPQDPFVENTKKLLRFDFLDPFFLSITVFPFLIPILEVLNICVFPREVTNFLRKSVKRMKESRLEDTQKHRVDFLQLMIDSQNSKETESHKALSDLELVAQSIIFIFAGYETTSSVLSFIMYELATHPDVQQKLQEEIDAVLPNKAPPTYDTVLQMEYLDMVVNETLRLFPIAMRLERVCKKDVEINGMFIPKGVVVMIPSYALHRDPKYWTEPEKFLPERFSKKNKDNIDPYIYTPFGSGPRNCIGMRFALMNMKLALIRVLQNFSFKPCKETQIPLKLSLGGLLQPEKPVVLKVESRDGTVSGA

[17] = Oral bioavailability in rat at 10 mg/kg; format: ADME, organism-based; conditions: in vivo; in short: as §2
[18] = Volume of distribution in steady state in monkey at 10 mg/kg, iv; format: ADME, organism-based, Macaca mulatta; set-up: dose 10 mg/kg, route intravenous; conditions: rhesus monkey, in vivo, read-out: Vdss; in short: as §2
[19] = Half life in monkey at 10 mg/kg, iv; format: ADME, organism-based, Macaca mulatta; set-up: dose 10 mg/kg, route intravenous; conditions: rhesus monkey, in vivo; in short: as §1
[20] = target: Voltage-gated inwardly rectifying potassium channel KCNH2 (Homo sapiens, UniProt Q12809); assay: Inhibition of human ERG
Sequence of Voltage-gated inwardly rectifying potassium channel KCNH2 (Q12809 whole entry): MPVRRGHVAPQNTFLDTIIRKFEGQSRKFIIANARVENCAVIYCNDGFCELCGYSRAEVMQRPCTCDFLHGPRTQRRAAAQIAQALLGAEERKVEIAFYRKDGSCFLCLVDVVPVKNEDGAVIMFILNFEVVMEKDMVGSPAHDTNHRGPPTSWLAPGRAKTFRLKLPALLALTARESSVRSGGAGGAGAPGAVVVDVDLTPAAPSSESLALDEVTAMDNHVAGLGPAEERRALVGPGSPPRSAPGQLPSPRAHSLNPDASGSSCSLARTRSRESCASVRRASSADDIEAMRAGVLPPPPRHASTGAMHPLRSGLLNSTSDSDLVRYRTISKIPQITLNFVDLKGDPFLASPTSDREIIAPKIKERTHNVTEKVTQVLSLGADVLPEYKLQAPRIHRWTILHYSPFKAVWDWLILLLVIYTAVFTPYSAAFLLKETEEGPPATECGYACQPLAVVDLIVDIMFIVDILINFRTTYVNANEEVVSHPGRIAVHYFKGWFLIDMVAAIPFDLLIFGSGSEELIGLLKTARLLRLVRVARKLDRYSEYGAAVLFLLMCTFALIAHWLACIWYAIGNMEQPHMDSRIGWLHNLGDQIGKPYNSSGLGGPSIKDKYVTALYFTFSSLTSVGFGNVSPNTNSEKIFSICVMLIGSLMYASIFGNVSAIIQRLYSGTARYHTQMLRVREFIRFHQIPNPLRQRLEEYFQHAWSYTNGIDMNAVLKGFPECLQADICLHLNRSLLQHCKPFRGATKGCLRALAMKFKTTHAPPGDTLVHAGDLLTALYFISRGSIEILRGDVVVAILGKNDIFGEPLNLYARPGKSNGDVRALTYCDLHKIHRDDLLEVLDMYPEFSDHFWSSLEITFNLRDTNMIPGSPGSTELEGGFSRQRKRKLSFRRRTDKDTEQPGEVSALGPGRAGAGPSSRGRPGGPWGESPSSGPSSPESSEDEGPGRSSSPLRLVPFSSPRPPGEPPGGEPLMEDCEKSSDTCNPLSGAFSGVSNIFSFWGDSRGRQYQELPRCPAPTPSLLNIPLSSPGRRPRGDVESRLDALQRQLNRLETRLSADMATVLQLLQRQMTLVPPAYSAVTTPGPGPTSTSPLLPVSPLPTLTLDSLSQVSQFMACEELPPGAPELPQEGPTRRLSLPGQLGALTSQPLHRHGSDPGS

[21] = Oral bioavailability in dog at 2 mg/kg; format: ADME, organism-based, Canis lupus familiaris; conditions: in vivo; in short: as §2
[22] = Cmax in rat at 10 mg/kg, po; format: ADME, organism-based; set-up: dose 10 mg/kg, route oral; conditions: in vivo; in short: as §1
Cytochrome P450 1A2 = Cytochrome P450 1A2 (Homo sapiens, UniProt P05177); assay: Inhibition of CYP1A2; format: ADME
[23] = […] residence time in rat at 10 mg/kg, iv; format: ADME, organism-based; set-up: dose 10 mg/kg, route intravenous; conditions: in vivo; in short: as §2
[24] = target: Nuclear receptor subfamily 1 group I member 2 (Homo sapiens, UniProt O75469); assay: Inhibition of PXR
Sequence of Nuclear receptor subfamily 1 group I member 2 (O75469 whole entry): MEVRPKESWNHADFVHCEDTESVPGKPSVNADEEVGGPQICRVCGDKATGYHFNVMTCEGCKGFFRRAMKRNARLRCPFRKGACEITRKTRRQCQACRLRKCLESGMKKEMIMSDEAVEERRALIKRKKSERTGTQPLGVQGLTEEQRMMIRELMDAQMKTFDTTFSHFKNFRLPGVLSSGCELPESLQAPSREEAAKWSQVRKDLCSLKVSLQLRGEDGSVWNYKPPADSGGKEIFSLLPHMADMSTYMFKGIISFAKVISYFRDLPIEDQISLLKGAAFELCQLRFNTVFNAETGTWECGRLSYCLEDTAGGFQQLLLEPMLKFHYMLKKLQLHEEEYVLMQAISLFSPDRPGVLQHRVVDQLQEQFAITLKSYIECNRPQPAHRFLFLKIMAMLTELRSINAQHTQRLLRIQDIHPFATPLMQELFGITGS

Cytochrome P450 3A4 [25] = target: T4, Cytochrome P450 3A4; assay: Inhibition of CYP3A4 using BFC as a substrate; format: ADME
[26] = Tmax in rat at 10 mg/kg, po; format: ADME, organism-based; set-up: dose 10 mg/kg, route oral; conditions: in vivo; in short: as §2
[27] = […] residence time in monkey at 10 mg/kg, iv; format: ADME, organism-based, Macaca mulatta; set-up: dose 10 mg/kg, route intravenous; conditions: rhesus monkey, in vivo; in short: as §2
Cytochrome P450 2D6 [28] = target: T5, Cytochrome P450 2D6 (Homo sapiens, UniProt P10635); assay: Inhibition of CYP2D6 by HHA assay; format: ADME
T5 sequence (P10635 whole entry): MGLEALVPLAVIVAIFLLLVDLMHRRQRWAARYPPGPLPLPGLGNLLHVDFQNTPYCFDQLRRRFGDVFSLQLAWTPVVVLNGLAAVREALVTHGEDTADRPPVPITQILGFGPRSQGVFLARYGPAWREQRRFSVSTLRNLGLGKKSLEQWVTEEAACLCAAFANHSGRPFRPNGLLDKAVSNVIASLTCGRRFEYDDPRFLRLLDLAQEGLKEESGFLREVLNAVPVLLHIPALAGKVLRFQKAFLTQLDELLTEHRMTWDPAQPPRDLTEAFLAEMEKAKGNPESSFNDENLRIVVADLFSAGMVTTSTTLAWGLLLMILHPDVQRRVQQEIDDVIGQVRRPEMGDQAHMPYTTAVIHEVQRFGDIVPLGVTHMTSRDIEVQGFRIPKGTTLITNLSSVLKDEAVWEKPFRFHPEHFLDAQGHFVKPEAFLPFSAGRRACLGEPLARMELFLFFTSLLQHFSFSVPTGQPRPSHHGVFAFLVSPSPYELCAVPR

[29] = target: T2, Voltage-gated L-type calcium channel; assay: Inhibition of rat L type calcium channel at DHP site at 10 uM
[30] = Total clearance in dog at 2 mg/kg, iv; format: ADME, organism-based, Canis lupus familiaris; set-up: dose 2 mg/kg, route intravenous; conditions: in vivo; in short: as §2
[31] = Volume of distribution in steady state in dog at 2 mg/kg, iv; format: ADME, organism-based, Canis lupus familiaris; set-up: dose 2 mg/kg, route intravenous; conditions: in vivo, read-out: Vdss; in short: as §2
Cytochrome P450 3A4 [32] = target: T4, Cytochrome P450 3A4; assay: Inhibition of CYP3A4 using BZR as substrate; format: ADME
[33] = Tmax in dog at 2 mg/kg, po; format: ADME, organism-based, Canis lupus familiaris; set-up: dose 2 mg/kg, route oral; conditions: in vivo; in short: as §2
Cytochrome P450 2C9 [34] = target: T3, Cytochrome P450 2C9; assay: Inhibition of CYP2C9 by HHA assay; format: ADME
[35] = Half life in rat at 10 mg/kg, iv; format: ADME, organism-based; set-up: dose 10 mg/kg, route intravenous; conditions: in vivo; in short: as §1
[36] = Half life in dog at 2 mg/kg, iv; format: ADME, organism-based, Canis lupus familiaris; set-up: dose 2 mg/kg, route intravenous; conditions: in vivo; in short: as §1
[37] = target: Amine oxidase [flavin-containing] A (Rattus norvegicus, UniProt P21396); assay: Inhibition of rat MAO-A at 10 uM
[38] = Volume of distribution in steady state in rat at 10 mg/kg, iv; format: ADME, organism-based; set-up: dose 10 mg/kg, route intravenous; conditions: in vivo, read-out: Vdss; in short: as §2
Cytochrome P450 2D6 [39] = target: T5, Cytochrome P450 2D6; assay: Inhibition of CYP2D6; format: ADME
[40] = Oral bioavailability in monkey at 10 mg/kg; format: ADME, organism-based, Macaca mulatta; conditions: rhesus monkey, in vivo; in short: as §2

## Cc1cc2cc(N=C(NC(=O)c3ccc(C(=O)N(C)C)nc3)N[C@H]3CCCCN(CC(=O)N4CCCC4)C3=O)ccc2o1
[1]
  Cmax: 2800 ng/mL
[2]
  Tmax: 1.8 h
[3]
  Ki: > 7.8 µM
[4]
  clearance: 11 mL/min/kg
Cytochrome P450 2C19 [5]
  IC50: > 200 µM
Prothrombin
  Ki: 2.3 µM
[6]
  Activity: Not Active
Cytochrome P450 2C19 [7]
  IC50: 51 µM and 40 µM
[8]
  clearance: 27 mL/min/kg
[9]
  Cmax: 2100 ng/mL
Plasminogen
  Ki: > 16 µM
[10]
  Ki: > 18 µM
[11]
  fraction unbound: 0.28
Cytochrome P450 2C9 [12]
  IC50: 43 µM and > 40 µM
[13]
  Activity: Not Active
[14]
  MRT: 9 h
[15]
  Ki: 0.665 µM
Cytochrome P450 3A4 [16]
  IC50: > 200 µM
[17]
  bioavailability: 55%
[18]
  Vd: 2.3 L/kg
[19]
  half-life: 14 h
[20]
  Activity: Not Active
[21]
  bioavailability: 77%
[22]
  Cmax: 2200 ng/mL
Cytochrome P450 1A2
  IC50: > 40 µM
[23]
  MRT: 2 h
[24]
  Activity: Not Active
Cytochrome P450 3A4 [25]
  IC50: 39 µM
[26]
  Tmax: 0.6 h
[27]
  MRT: 4 h
Cytochrome P450 2D6 [28]
  IC50: > 200 µM
[29]
  Activity: Not Active
[30]
  clearance: 1.9 mL/min/kg
[31]
  Vd: 0.96 L/kg
Cytochrome P450 3A4 [32]
  IC50: > 40 µM
[33]
  Tmax: 1.3 h
Cytochrome P450 2C9 [34]
  IC50: > 200 µM
[35]
  half-life: 1.6 h
[36]
  half-life: 8.6 h
[37]
  Activity: Not Active
[38]
  Vd: 3.3 L/kg
Cytochrome P450 2D6 [39]
  IC50: > 40 µM
[40]
  bioavailability: 28%
